# Test results: ChEMBL document CHEMBL4811272, “A new sulfated triterpene glycoside from the sea cucumber Colochirus quadrangularis, and evaluation of its antifungal, antitumor and immunomodulatory activities” (Bioorg Med Chem, 2021)
# Activity calls are given as the source filed them. No cut-off for these calls is given here.
# Key:
# A549 = assay: Cytotoxicity against human A549 cells assessed as reduction in cell viability by sulforhodamine B assay; type: functional, cell-based
# Procedure, shortened: (§1)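 Cells were kept in RPMI-1640 with 10% FBS, 2 mM L-glutamine, 50 μM β-mercaptoethanol and penicillin/streptomycin, at 37 °C in 5% CO2. SRB assay used 100, 10, 1, 0.1 and 0.01 μM, each in triplicate. Percent inhibition was calculated against solvent control OD. IC50 came from Logit curve fitting and is the mean of three independent experiments.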
# Candida albicans = assay: Antifungal activity against Candida albicans ATCC 76615 by microplate reader assay; type: functional; conditions: ATTCC76615
# Procedure, shortened: (§2)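 Broth microdilution read by optical density at 630 nm. MIC80 is the first well with about 80% less growth than the drug-free well. Each concentration was run in three replicate wells, and values are means of three independent experiments.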
# Cryptococcus neoformans = assay: Antifungal activity against Cryptococcus neoformans ATCC 32609 by microplate reader assay; type: functional; conditions: ATTCC32609; procedure, shortened: as §2
# Candida tropicalis = assay: Antifungal activity against clinical strain Candida tropicalis by microplate reader assay; type: functional; procedure, shortened: as §2
# Candida parapsilosis = assay: Antifungal activity against clinical strain Candida parapsilosis by microplate reader assay; type: functional; conditions: Lodderomyces parapsilosis; procedure, shortened: as §2
# MKN-28 = assay: Cytotoxicity against human MKN-28 cells assessed as reduction in cell viability by sulforhodamine B assay; type: functional, cell-based; procedure, shortened: as §1
# Bel-7402 [1] = assay: Cytotoxicity against human Bel-7402 cells assessed as reduction in cell viability by sulforhodamine B assay; type: functional, cell-based; procedure, shortened: as §1
# SPC-A4 = assay: Cytotoxicity against human SPC-A4 cells assessed as reduction in cell viability by sulforhodamine B assay; type: functional, cell-based; procedure, shortened: as §1
# HCT-116 [2] = assay: Induction of apoptosis in human HCT-116 cells assessed as increase in early apoptotic cells measured upto 2 times of IC50 concentration by annexin V staining based flow cytometry analysis; type: functional, cell-based
# Procedure, shortened: (§3)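 HCT-116 cells treated with vehicle or three compound concentrations, collected, and stained with Annexin V-FITC and propidium iodide in the dark at 4 °C. Flow cytometry quadrants: Q4 live, Q3 early apoptotic, Q2 late apoptotic, Q1 necrotic. n = 3; ANOVA vs vehicle.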
# HCT-116 [3] = assay: Induction of apoptosis in human HCT-116 cells assessed as increase in late apoptotic cells measured upto 2 times of IC50 concentration by annexin V staining based flow cytometry analysis; type: functional, cell-based; procedure, shortened: as §3
# HMEC-1 [4] = assay: Antiproliferative activity against human HMEC-1 cells assessed as inhibition of proliferation by SRB method; type: functional, cell-based
# Procedure, shortened: (§4)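 HMEC-1 endothelial cells seeded and exposed to compound. Proliferation read by SRB and migration by Transwell. IC50 calculated from three independent experiments.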
# HMEC-1 [5] = assay: Antimigratory activity against human HMEC-1 cells assessed as inhibition of cell migration by transwell assay; type: functional, cell-based; procedure, shortened: as §4
# [6] = biological target: Vascular endothelial growth factor receptor 2 (Mus musculus, UniProt P35918); assay: Inhibition of VEGFR2 in mouse NIH/3T3 cells assessed as reduction of VEGF-stimulated phosphorylation; type: cell-based
# Vascular endothelial growth factor receptor 2, sequence (P35918 whole entry): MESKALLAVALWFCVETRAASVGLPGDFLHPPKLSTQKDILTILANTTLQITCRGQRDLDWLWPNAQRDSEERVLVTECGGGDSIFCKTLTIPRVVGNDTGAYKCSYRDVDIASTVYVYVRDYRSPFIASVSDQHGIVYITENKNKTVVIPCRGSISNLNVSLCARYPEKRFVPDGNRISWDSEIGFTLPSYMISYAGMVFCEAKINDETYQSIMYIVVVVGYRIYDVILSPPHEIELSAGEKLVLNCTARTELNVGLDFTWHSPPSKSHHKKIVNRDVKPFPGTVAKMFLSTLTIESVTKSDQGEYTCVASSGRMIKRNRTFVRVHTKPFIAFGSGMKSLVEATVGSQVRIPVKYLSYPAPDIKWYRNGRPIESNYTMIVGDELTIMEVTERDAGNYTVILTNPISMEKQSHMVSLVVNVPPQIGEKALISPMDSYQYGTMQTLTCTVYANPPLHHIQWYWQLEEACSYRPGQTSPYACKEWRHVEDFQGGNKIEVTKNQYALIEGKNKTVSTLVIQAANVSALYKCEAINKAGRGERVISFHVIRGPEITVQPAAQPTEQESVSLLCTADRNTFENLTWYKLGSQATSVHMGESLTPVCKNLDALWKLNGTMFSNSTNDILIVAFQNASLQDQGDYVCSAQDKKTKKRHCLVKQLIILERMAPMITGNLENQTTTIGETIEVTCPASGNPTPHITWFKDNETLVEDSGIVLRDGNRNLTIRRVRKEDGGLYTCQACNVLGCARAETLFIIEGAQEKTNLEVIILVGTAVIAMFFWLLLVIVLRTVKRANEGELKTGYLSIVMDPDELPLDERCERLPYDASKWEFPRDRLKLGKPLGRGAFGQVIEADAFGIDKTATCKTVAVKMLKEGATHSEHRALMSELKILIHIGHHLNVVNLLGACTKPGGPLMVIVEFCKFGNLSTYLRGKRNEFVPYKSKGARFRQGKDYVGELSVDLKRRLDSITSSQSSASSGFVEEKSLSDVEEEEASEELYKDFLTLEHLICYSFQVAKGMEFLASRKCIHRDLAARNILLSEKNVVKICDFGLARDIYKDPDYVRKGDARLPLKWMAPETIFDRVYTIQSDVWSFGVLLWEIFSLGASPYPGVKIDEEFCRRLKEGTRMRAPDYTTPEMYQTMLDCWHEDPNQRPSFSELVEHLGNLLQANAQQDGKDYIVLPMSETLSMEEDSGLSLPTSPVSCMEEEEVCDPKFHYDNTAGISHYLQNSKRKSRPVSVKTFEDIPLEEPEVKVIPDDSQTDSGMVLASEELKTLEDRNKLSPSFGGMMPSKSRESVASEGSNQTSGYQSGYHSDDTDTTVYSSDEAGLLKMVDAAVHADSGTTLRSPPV
# Procedure, shortened: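 NIH/3T3 fibroblasts transfected to overexpress VEGFR-2 or PDGFR-β, starved 24 h, then given compound. Stimulation: VEGF 500 ng/mL for VEGFR-2 cells, PDGF-BB 150 ng/mL for PDGFR-β cells. Cells fixed in 4% paraformaldehyde and probed with PY-99 anti-phosphotyrosine, secondary IgG and HRP-avidin. OD 405 nm read after ABTS; IC50 from three independent experiments.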
# CCRF S-180 [7] = assay: Antitumor activity against mouse S-180 cells implanted in KM mouse assessed as tumor growth inhibition at 0.5 mg/kg, IG administered everyday for 7 days relative to control; type: functional; conditions: CCRF S-180, po, 168 h, time 7 day, read-out: TGI
# Procedure, shortened: (§5)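 S-180 or H22 cells, about 2.5 × 10⁶ per mouse, injected s.c. in the right axilla of wild-type KM mice. Randomized after 24 h and dosed intragastrically for 7 days; sacrificed 24 h after the last dose. TGI = (W_C − W_T)/W_C × 100% from average tumor weight. n = 8; one-way ANOVA vs vehicle.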
# CCRF S-180 [8] = assay: Antitumor activity against mouse S-180 cells implanted in KM mouse assessed as tumor growth inhibition at 50 mg/kg, IG administered everyday for 7 days relative to control; type: functional; conditions: CCRF S-180, po, 168 h, time 7 day, read-out: TGI; procedure, shortened: as §5
# H22 [9] = assay: Antitumor activity against mouse H22 cells implanted in KM mouse assessed as tumor growth inhibition at 0.5 mg/kg, IG administered everyday for 7 days relative to control; type: functional; conditions: H22, po, 168 h, time 7 day, read-out: TGI; procedure, shortened: as §5
# H22 [10] = assay: Antitumor activity against mouse H22 cells implanted in KM mouse assessed as tumor growth inhibition at 50 mg/kg, IG administered everyday for 7 days relative to control; type: functional; conditions: H22, po, 168 h, time 7 day, read-out: TGI; procedure, shortened: as §5
# Mus musculus [11] = assay: Immunomodulatory activity in cyclophosphamide-immunosuppressed KM mouse assessed as improved in phagocytosis function in at 50 to 500 mg/kg, IG once daily measured after 14 days; type: functional, organism-based; conditions: dose 50-500 mg/kg, time 14.0 day
# Procedure, shortened: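 KM mice dosed intragastrically once daily for 14 days at 5, 50 or 500 mg/kg; vehicle 0.5% CMC-Na. CTX 50 mg/kg i.p. on days 7, 9 and 11. 1 h after the last dose, 25% Indian ink given i.v. at 0.1 mL/10 g. Blood (20 µL) taken at 2 and 10 min, lysed in 2 mL water, OD 680 nm read. K and α calculated with body, liver and spleen weights. n = 8.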
# HCT-116 [12] = assay: Induction of apoptosis in human HCT-116 cells assessed as apoptosis associated morphological changes measured upto 2 times of IC50 concentration for 24 hrs by Hoechst staining method; type: functional, cell-based
# Procedure, shortened: (§6)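 HCT-116 cells treated with vehicle or three compound concentrations, then stained with Hoechst 33258. Nuclei examined by inverted fluorescence microscopy at ×400 in five random fields. Apoptotic cells expressed as % of cells counted. n = 3; ANOVA vs vehicle.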
# HCT-116 [13] = assay: Induction of apoptosis in human HCT-116 cells assessed as apoptotic nuclei cells measured upto 2 times of IC50 concentration for 24 hrs by Hoechst staining method; type: functional, cell-based; procedure, shortened: as §6
# Bel-7402 [14] = assay: Antitumor activity against human Bel-7402 cells implanted in BALB/c-nu mouse assessed as T/C ratio at 5 mg/kg, IG administered everyday for 7 days relative to control; type: functional; conditions: time 7 day
# Bel-7402 [15] = assay: Antitumor activity against human Bel-7402 cells implanted in BALB/c-nu mouse assessed as T/C ratio at 50 mg/kg, IG administered everyday for 7 days relative to control; type: functional; conditions: time 7 day
# Bel-7402 [16] = assay: Antitumor activity against human Bel-7402 cells implanted in BALB/c-nu mouse assessed as T/C ratio at 500 mg/kg, IG administered everyday for 7 days relative to control; type: functional; conditions: time 7 day
# Bel-7402 [17] = assay: Antitumor activity against human Bel-7402 cells implanted in BALB/c-nu mouse assessed as T/C ratio at 100 mg/kg, IG administered everyday for 7 days relative to control; type: functional; conditions: time 7 day
# Mus musculus [18] = assay: Immunomodulatory activity in cyclophosphamide-immunosuppressed KM mouse assessed as improved thymus index in at 50 to 500 mg/kg, IG once daily measured after 14 days; type: functional, organism-based; conditions: dose 50-500 mg/kg, time 14.0 day
# Procedure, shortened: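 KM mice dosed intragastrically at 5, 50 or 500 mg/kg; vehicle 0.5% CMC-Na. After five doses, immunized i.p. with 0.2 mL 20% rabbit erythrocytes, and dosing continued for 8 days. CTX 30 mg/kg i.p. on days 2, 4 and 6 after immunization. 1 h after the last dose, spleen and thymus weighed; index in g/kg. n = 8.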
smiles,measurement,setting,value
C=C(C)CCC[C@]1(C)OC(=O)[C@]23CC[C@@H]4C(=CCC5C(C)(C)[C@@H](O[C@@H]6OC[C@@H](OS(=O)(=O)[O-])[C@H](O)[C@H]6O[C@@H]6O[C@H](C)[C@@H](O[C@@H]7OC[C@@H](O)[C@H](O[C@@H]8O[C@H](CO)[C@@H](O)[C@H](OC)[C@H]8O)[C@H]7O)[C@H](O)[C@H]6O)CC[C@@]54C)[C@]2(C)C[C@H](OC(C)=O)[C@@H]31.[Na+] (stereo not given in full),IC50,A549,1270 nM
same,MIC80,Candida albicans,4 µg/mL
same,MIC80,Cryptococcus neoformans,16 µg/mL
same,MIC80,Candida tropicalis,8 µg/mL
same,MIC80,Candida parapsilosis,4 µg/mL
same,IC50,MKN-28,1830 nM
same,IC50,Bel-7402 [1],1450 nM
same,IC50,SPC-A4,1500 nM
same,Activity,HCT-116 [2],Active
same,Activity,HCT-116 [3],Active
same,IC50,HMEC-1 [4],1600 nM
same,IC50,HMEC-1 [5],50 nM
same,IC50,[6],2200 nM
same,inhibition in vivo at 0.5 mg/kg,CCRF S-180 [7],21.6%
same,inhibition in vivo at 50 mg/kg,CCRF S-180 [8],55.5%
same,inhibition in vivo at 0.5 mg/kg,H22 [9],22.1%
same,inhibition in vivo at 50 mg/kg,H22 [10],43.3%
same,Activity,Mus musculus [11],Active
same,Activity,HCT-116 [12],Active
same,Activity,HCT-116 [13],Active
same,T/C,Bel-7402 [14],45%
same,T/C,Bel-7402 [15],42.2%
same,T/C,Bel-7402 [16],32%
same,T/C,Bel-7402 [17],20%
same,Activity,Mus musculus [18],Active
